Among the data in ChEMBL document CHEMBL1157014, “Synthesis, characterization and biological evaluation of some thiourea derivatives bearing benzothiazole moiety as potential antimicrobial and anticancer agents” (Eur J Med Chem, 2010) are MIC and IC50 values, retold here.

In brackets after ≈: the same amount, converted by molar mass.

One assay relates to Enterobacter cloacae. Kind of assay: Antibacterial activity against Enterobacter cloacae ATCC 13047 after 24 hrs by browth microdilution assay. The format is functional. Particulars: ATCC 13047, 24 h. The method, boiled down: (§1)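 Broth microdilution per CLSI. Colonies suspended in 0.9% saline and adjusted to McFarland 0.5. Compounds dissolved in DMSO, diluted with distilled water to 100, 50, 25, 12.5, 6.25 and 3.125 µg/ml, with DMSO as negative control. Gentamycin (Gram-negative) and amikacin (Gram-positive) served as reference drugs. Incubation at 37 °C for 24 h. MIC taken as the lowest concentration preventing visible growth.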

Another assay relates to Pseudomonas aeruginosa. Nature of the assay: Antibacterial activity against Pseudomonas aeruginosa ATCC 27853 after 24 hrs by browth microdilution assay. The format is functional. As to conditions: ATCC 27853, 24 h. A digest of the protocol:
as §1

For a further assay, the system named is Proteus vulgaris. Nature of the assay: Antibacterial activity against Proteus vulgaris ATCC 13315 after 24 hrs by browth microdilution assay. The format is functional. Particulars: ATCC 13315, 24 h. A digest of the protocol:
as §1

The subject of assay [1] is Staphylococcus epidermidis. Nature of the assay: Antibacterial activity against Staphylococcus epidermidis ATCC 12228 after 24 hrs by browth microdilution assay. The format is functional. Particulars: ATCC 12228, 24 h. The method, boiled down: as §1
The test system of another assay is Staphylococcus aureus. Nature of the assay: Antibacterial activity against Staphylococcus aureus ATCC 29213 after 24 hrs by browth microdilution assay. The format is functional. Particulars: ATCC 29213, 24 h. The method, boiled down: as §1
Another assay has as its system Enterococcus faecalis. Nature of the assay: Antibacterial activity against Enterococcus faecalis ATCC 29212 after 24 hrs by browth microdilution assay. The format is functional. Particulars: ATCC 29212, 24 h. The method, boiled down: as §1
For another assay, the system named is Nakaseomyces glabratus. Kind of assay: Antifungal activity against Candida glabrata ATCC 32554 after 48 hrs by browth microdilution assay. The format is functional. As to conditions: ATCC 32554, 48 h. The method, boiled down: (§2)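 Yeast colonies suspended in 0.9% saline and adjusted to McFarland 0.5, then tested by CLSI broth microdilution. Compounds in DMSO, diluted with distilled water to 3.125–100 µg/ml, with DMSO as negative control and nystatin as reference. Incubation at 37 °C, read after 48 h. MIC is the lowest concentration with no visible growth.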

The test system of another assay is Candida albicans. Kind of assay: Antifungal activity against Candida albicans ATCC 90028 after 48 hrs by browth microdilution assay. Particulars: ATCC 90028, 48 h. The format is functional. The method, boiled down:
as §2

The next assay deals with Candida tropicalis. Nature of the assay: Antifungal activity against Candida tropicalis ATCC 20336 after 48 hrs by browth microdilution assay. The format is functional. Particulars: ATCC 20336, 48 h. The method, boiled down:
as §2

In the next assay the test system is Pichia kudriavzevii. Nature of the assay: Antifungal activity against Candida krusei ATCC 6268 after 48 hrs by browth microdilution assay. The format is functional. Particulars: ATCC 6268, 48 h. The method, boiled down: as §2
Assay [2] has as its system MCF7. Kind of assay: Cytotoxicity against human MCF7 after 24 hrs by MTT assay. The format is functional, cell-based. Particulars: MCF7, 24 h. A digest of the protocol: (§3)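 Cells grown in MEM with 10% FBS and 1% glutamine at 5% CO2, seeded at 1.0×10^4 cells. Exposed to compounds at 1–100 µM in medium containing 0.1% DMSO for 24 h at 37 °C. MTT (1 mg/ml) added for 5 h at 37 °C, then DMSO added and absorbance read at 540 nm. Run in triplicate; IC50 determined.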

For another assay, the system named is HeLa. Kind of assay: Cytotoxicity against human HeLa after 24 hrs by MTT assay. The format is functional, cell-based. A digest of the protocol: as §3
Assay [3] has as its system MCF7. Nature of the assay: Cytotoxicity against human MCF7 after 48 hrs by MTT assay. Particulars: MCF7, 48 h. The format is functional, cell-based. A digest of the protocol: (§4)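 MCF-7 cells in MEM with 10% FBS at 5% CO2 were exposed to compounds (1–100 µM, 0.1% DMSO vehicle) for 48 or 72 h before MTT read-out. IC50 values came from the MTT assay.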
For assay [4], the system named is MCF7. Nature of the assay: Cytotoxicity against human MCF7 after 72 hrs by MTT assay. The format is functional, cell-based. As to conditions: MCF7, 72 h. A digest of the protocol: as §4
The subject of the next assay is Escherichia coli. Nature of the assay: microbe, parasite or virus in culture. As to conditions: ATCC 25922, 24 h.
The subject of assay [5] is Staphylococcus aureus (ATCC 25923). Kind of assay: Antibacterial activity against Staphylococcus aureus ATCC 25923 after 24 hrs by browth microdilution assay. As to conditions: ATCC 25923, 24 h.

As to `Nc1ccc2sc(NC(=S)NC(=O)N3CCOCC3)nc2c1`, the MIC with Enterobacter cloacae was found to be 25 µg/mL (≈ 74.1 µM); against Pseudomonas aeruginosa it was 50 µg/mL (≈ 148 µM); with Proteus vulgaris, 20 µg/mL (≈ 59.3 µM); in [1], 20 µg/mL (≈ 59.3 µM); against Staphylococcus aureus, 25 µg/mL (≈ 74.1 µM); in the assay with Enterococcus faecalis, 50 µg/mL (≈ 148 µM). The MIC against Nakaseomyces glabratus is 15 µg/mL (≈ 44.5 µM); in the assay on Candida albicans, 20 µg/mL (≈ 59.3 µM); in the assay on Candida tropicalis, 20 µg/mL (≈ 59.3 µM); against Pichia kudriavzevii it was 25 µg/mL (≈ 74.1 µM); in the assay on Escherichia coli, 20 µg/mL (≈ 59.3 µM); in assay [5] it was 50 µg/mL (≈ 148 µM). Moreover, the IC50 came to 26.4 µM in the assay with MCF7 [2], 45.3 µM with HeLa, 19.2 µM in the assay with MCF7 [3] and 17.1 µM in the assay on MCF7 [4].
As for `O=C(NC(=S)Nc1nc2cc([N+](=O)[O-])ccc2s1)c1ccccc1`, the MIC in the assay with Enterobacter cloacae came out at 25 µg/mL (≈ 69.8 µM); against Pseudomonas aeruginosa it was 20 µg/mL (≈ 55.8 µM); against Proteus vulgaris it was 15 µg/mL (≈ 41.9 µM); in [1], 20 µg/mL (≈ 55.8 µM); in the assay on Staphylococcus aureus, 25 µg/mL (≈ 69.8 µM); with Enterococcus faecalis it was 50 µg/mL (≈ 140 µM). In addition, the MIC in the assay with Nakaseomyces glabratus worked out at 15 µg/mL (≈ 41.9 µM); with Candida albicans it was 25 µg/mL (≈ 69.8 µM); in the assay on Candida tropicalis it was 50 µg/mL (≈ 140 µM); in the assay with Pichia kudriavzevii, 50 µg/mL (≈ 140 µM); against Escherichia coli, 20 µg/mL (≈ 55.8 µM); in [5] it was 15 µg/mL (≈ 41.9 µM). Besides, the IC50 was 41.6 µM with MCF7 [2] and 75.1 µM in the assay on HeLa.
As for `Nc1ccc2sc(NC(=S)NC(=O)c3ccc([N+](=O)[O-])cc3)nc2c1`, the MIC worked out at 25 µg/mL (≈ 66.9 µM) with Enterobacter cloacae; 50 µg/mL (≈ 134 µM) in the assay with Pseudomonas aeruginosa; 25 µg/mL (≈ 66.9 µM) against Proteus vulgaris; 50 µg/mL (≈ 134 µM) in [1]; 50 µg/mL (≈ 134 µM) in the assay on Staphylococcus aureus; 50 µg/mL (≈ 134 µM) with Enterococcus faecalis. Besides, the MIC was 50 µg/mL (≈ 134 µM) against Nakaseomyces glabratus; 50 µg/mL (≈ 134 µM) with Candida albicans; 25 µg/mL (≈ 66.9 µM) against Candida tropicalis; 50 µg/mL (≈ 134 µM) against Pichia kudriavzevii; 25 µg/mL (≈ 66.9 µM) in the assay on Escherichia coli; 50 µg/mL (≈ 134 µM) in assay [5]. Further, the IC50 with MCF7 [2] was 33.2 µM; with HeLa it was 63.1 µM.
As for `O=C(NC(=S)Nc1nc2cc(Br)ccc2s1)N1CCOCC1`, the MIC was determined as 50 µg/mL (≈ 125 µM) in the assay with Enterobacter cloacae; 50 µg/mL (≈ 125 µM) in the assay with Pseudomonas aeruginosa; 50 µg/mL (≈ 125 µM) against Proteus vulgaris; 25 µg/mL (≈ 62.3 µM) in assay [1]; 25 µg/mL (≈ 62.3 µM) against Staphylococcus aureus; 50 µg/mL (≈ 125 µM) against Enterococcus faecalis. For the same molecule, the MIC with Nakaseomyces glabratus turned out to be 25 µg/mL (≈ 62.3 µM); in the assay on Candida albicans, 50 µg/mL (≈ 125 µM); in the assay with Candida tropicalis, 25 µg/mL (≈ 62.3 µM); against Pichia kudriavzevii, 50 µg/mL (≈ 125 µM); in the assay with Escherichia coli, 25 µg/mL (≈ 62.3 µM); in assay [5] it was 50 µg/mL (≈ 125 µM). In addition, the IC50 worked out at 18.1 µM in the assay on MCF7 [2], 38.9 µM in the assay with HeLa, 20.3 µM in the assay with MCF7 [3] and 6.95 µM in the assay with MCF7 [4].
`O=C(NC(=S)Nc1nc2cc(Br)ccc2s1)c1cccs1`: the MIC stood at 50 µg/mL (≈ 126 µM) in the assay on Enterobacter cloacae, 25 µg/mL (≈ 62.8 µM) against Pseudomonas aeruginosa, 50 µg/mL (≈ 126 µM) against Proteus vulgaris and 25 µg/mL (≈ 62.8 µM) in the assay with Escherichia coli. Further, the concentration for half-maximal inhibition (IC50) in the assay with MCF7 [2] was 24.2 µM; in the assay on HeLa, 46.5 µM; in the assay on MCF7 [3] it was 15.7 µM; in the assay with MCF7 [4] it was 12.1 µM.
For `Nc1ccc2sc(NC(=S)NC(=O)c3ccccc3)nc2c1`, the MIC (against Enterobacter cloacae; against Pseudomonas aeruginosa; in the assay with Proteus vulgaris; in [1]; with Staphylococcus aureus; in the assay with Enterococcus faecalis) was 50 µg/mL (≈ 152 µM) each time. Further, the MIC against Nakaseomyces glabratus was 25 µg/mL (≈ 76.1 µM); against Candida albicans, 25 µg/mL (≈ 76.1 µM); in the assay on Candida tropicalis, 50 µg/mL (≈ 152 µM); with Pichia kudriavzevii, 25 µg/mL (≈ 76.1 µM); with Escherichia coli, 50 µg/mL (≈ 152 µM); in [5], 50 µg/mL (≈ 152 µM). Besides, the IC50 was 38.6 µM in the assay with MCF7 [2] and 70.1 µM with HeLa.
